Screening data from PubChem BioAssay.
A selection: hits, their analogues and other compounds. The true share with any hit is near 2.1%.
Yeast lifespan up: yeast lifespan extension; inhibition of the nicotinamide effect, % at 10 µM; AID 775; S. cerevisiae growth with nicotinamide, OD615; deaD strain in restrictive glucose medium; hit rate 0.68% among 130,000;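 active means inhibition above a set limit, placed 3 SD over the median of all compounds, cut at about 26% in these data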;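 further: 0% = nicotinamide-treated wells and 100% = cells grown without nicotinamide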
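Test system – modified budding yeast, DeaD strain · Compound – single dose 10 µM compound, 0.25% DMSO · Times – culture preincubation 4 h, compound exposure 48 h, both 30 °C · Detection – optical density (absorbance) at 615 nm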
Yeast growth inh: yeast BB579 growth reduction in restrictive medium; S. cerevisiae BB579 growth, OD615, 48 h; inhibition, % at 10 µM; hit rate 0.51% among 140,000;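 active means inhibition above a set limit, 3 SD over the mean compound inhibition, cut at about 44% in these data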
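Test system: S. cerevisiae DeaD strain BB579 yeast; Medium: restrictive CSMM-D medium; Compound: one dose, 10 µM compound with 0.25% DMSO; Incubation: 4 h cell preincubation, 48 h compound exposure, 30 °C humidified; Signal: OD at 615 nm; Benchmarks: amphotericin B at 10 µg/mL as positive control.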
MRP reversal: reverses drug resistance mediated by MRP; hit rate 0.04% among 85,000; differential viability (reversal), % at 10 µM; H69AR cells + 2 uM doxorubicin, CellTiter-Glo, 72 h;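 active means viability drop by adding the cancer drug above about 55%, with treated viability meeting a 40% cutoff, limit read from the data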;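 further: viability without doxorubicin minus viability with 2 µM doxorubicin for each compound; larger differential means the compound sensitizes cells more to doxorubicin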
Phagocytosis inh: macrophage phagocytosis inhibition | AID 1029 | J774A.1 macrophage IgG-bead phagocytosis, imaging | inhibition, % at 5 µM | hit rate 0.07% among 110,000;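 active means inhibition above the mean of the plate negative controls plus 5 SD, cut at about 13% in these data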;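 further: phagocytic index as fraction of beads internalized from green versus red external bead signal; plate controls were DMSO negative control for no effect and cytochalasin-D positive control for full effect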
MRP-1 activ: MRP-1 activation | viability increase, % at 10 µM | H69AR cells + doxorubicin, viability rescue, CellTiter-Glo | hit rate 0.61% among 140,000;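 active means viability gain under doxorubicin at or above a set limit, the compound median plus 3 SD, cut at about 4.7% in these data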;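 further: MRP-1 overexpressing cells given doxorubicin 25 µM after compound pretreatment; 18-22 h compound pretreatment then 72 h with doxorubicin before readout; 0% = doxorubicin-only wells and 100% = vehicle-treated cells without doxorubicin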
sdo1 growth: restores growth of sdo1-depleted yeast | hit rate 0.21% among 140,000 | AID 817 | S. cerevisiae sdo1-depleted JHY4D growth rescue, OD600 30 h; stronger effect = higher value; pdr5 snq2 efflux-pump mutant strain | z-score at 10 µM;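 active means z-score above 3 at both the 24 hr and the 30 hr optical density reads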;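 further: z-score against mean and SD of all compound wells on the same plate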
An asterisk follows results filed as active; nt = not tested or not shown.

SMILES	Yeast lifespan up	Yeast growth inh	MRP reversal	Phagocytosis inh	MRP-1 activ	sdo1 growth
CCOC(=O)c1c(NC(=O)CSc2ncn[nH]2)sc(C)c1C	-17	-30	5	0	15*	-0.92
COc1ccc(OCc2nc(N)nc(Nc3ccc(C)cc3)n2)cc1	-18	-39	-3	1	-1	-0.76
CCC(C)NC(=O)Nc1ccc2c(c1)N(C)C(=O)c1ccccc1S2 (configuration not stated)	-4	-72	-7	0	-2	-0.41
COc1cc2nc(C3CCC3)n(NC(=O)COc3ccccc3)c(=O)c2cc1OC	53*	8	-18	0	-1	-0.06
CCOc1ccccc1/C=C/C(=O)c1ccc(Cl)cc1	-6	-59	nt	-14	-5	-0.2
O=C(Nc1ccc(OC(F)(F)F)cc1)c1n[nH]c(Cn2cncn2)n1	-4	-30	nt	nt	4.9*	-0.02
COCc1nnc(NC(=O)CCCOc2ccccc2OC)s1	-11	-46	17	0	0	1.6
COc1ccccc1C(=O)Nc1ccc2c(c1)OCO2	-11	-2	-40	0	-1	0.4
Cc1ccc(C(=O)/C=C\C(=O)c2ccc(C)cc2)cc1	65*	4	nt	4	-6	-2.3
OCCN1CCN(C(c2cccs2)c2ccc3cccnc3c2O)CC1 (configuration not stated)	21	-57	-7	-4	-1	-0.48
C/C(=N\NC(=O)c1ccc(Cn2cc([N+](=O)[O-])cn2)o1)c1cccc(NC(=O)c2cccnc2)c1	3	-37	nt	-2	20*	1.4
O=C(O)C1CCCCC1C(=O)Nc1cnn(Cc2ccccc2)c1 (configuration not stated)	1	-43	13	nt	-1	2.4
Cc1cccc(C(=O)NC(=S)NNC(=O)c2ccc(Cl)cc2)c1	17	-9	nt	-1	-2	-0.59
O=C(COc1ccc(Cl)cc1)NCc1nnc(SCC(=O)N2CCCCC2)o1	-11	-17	8	0	1	1.1
CCC1SC2=NC(C)=C(C(=O)OCCOC)C(c3ccc(C(=O)OC)cc3)N2C1=O (configuration not stated)	-4	-12	19	0	7.8*	0.29
Cc1cc(O)c(/C=N/Nc2ccccc2)c(=O)o1	-16	87*	nt	1	0	-0.93
Cc1ccc(OCC(=O)Nc2ccc(F)cc2)cc1C	nt	-46	1	nt	0	0.6
Cc1ncc(C23CC4CC(CC(C4)C2)C3)[nH]1	152*	-34	2	-1	-1	1.6
COC(=O)/C(=C1/Oc2cc(C)oc(=O)c2S1)C(F)(F)F	47*	-19	nt	nt	-3	-0.7
Cc1cc(/C=C2\SC(=S)NC2=O)c(C)n1C	-22	-33	nt	1	5.5*	-0.15
COc1cc(-c2nc3ccc4ccccc4c3c3c2CCC3)ccc1O	-9	85*	nt	-9	1	-1.4
COc1cccc(-c2csc(N3CCN(C(=O)Nc4ccccc4OC)CC3)n2)c1	-8	-27	-6	nt	-2	-1.7
CCOC(=O)Cc1csc(NC(=O)c2c(-c3ccccc3)noc2C)n1	1	-19	7	1	4.9*	-0.58
Cc1c(N2C(=O)/C(=C/c3ccccc3)SC2=S)c(=O)n(-c2ccccc2)n1C	1	-7	nt	nt	8.0*	-0.46
O=C1NC(=Nc2ccccc2)SC1Cc1cccc(Cl)c1Cl (configuration not stated)	7	-47	nt	-2	5.7*	-0.42
SMILES	Yeast lifespan up	Yeast growth inh	MRP reversal	Phagocytosis inh	MRP-1 activ	sdo1 growth
O=C(NC(=S)NNC(=O)c1cccs1)c1ccco1	29*	-16	nt	nt	2	0.35
Cc1cccc2cc(C#N)c(SCC(=O)NCC3CCCO3)nc12 (configuration not stated)	nt	-35	12	nt	-2	-0.09
CCCC(=O)C1=C(O)C(C(=O)OC)C(C)(C)CC1=Nc1ccc(N)cc1 (configuration not stated)	-1	-7	-18	-3	-5	0.13
COCCOC(=O)C1=C(C)N=C2SCCC(=O)N2C1c1ccc(C(=O)OC)cc1 (configuration not stated)	-10	-16	9	-2	-2	-0.81
Cc1c(C(=O)Nc2cccc(Cl)c2)oc2ccc(S(=O)(=O)N3CCC4(CC3)OCCO4)cc12	-19	-60	-40	0	-4	-1.5
CC(C)c1ccc(/C=C2\SC(N3CCCC3)=NC2=O)cc1	34*	-59	nt	-2	-1	-0.91
COC(=O)CC1=NN(c2ccc(OC)cc2)C(=O)/C1=C\c1ccc(Cl)cc1	31*	-24	nt	-7	1	0.24
COC(=O)c1c(-c2ccc(F)cc2)csc1NC(=O)c1ccco1	5	-30	1	2	1	0.08
COc1ccc(NC(=O)c2ccc(-n3cccn3)nc2)c(OC)c1	-13	-38	nt	nt	-1	-0.03
Cc1ccc(CSCc2nnc(SCC(=O)N3CCN(c4ccccc4)CC3)n2C)cc1	3	-8	nt	0	5.0*	-0.35
O=C(CSc1nc2ccccc2n1Cc1ccccc1)N/N=C/c1ccco1	3	-39	nt	0	-2	-0.55
CC1CCCN(S(=O)(=O)c2ccc(C(=O)Nc3nnc(-c4ccccc4Cl)o3)cc2)C1 (configuration not stated)	0	-14	-21	-1	-2	-1.2
O=C(CNC(=O)c1ccc2c(c1)OCCO2)N/N=C/c1ccc(O)cc1O	-5	-37	nt	-7	2	0.57
CCCC(=O)C1C(=O)CC(CC(C)SCC)CC1=O (configuration not stated)	97*	-36	9	0	-1	0.27
Cc1cccc(-n2c(CCn3nc(C)c([N+](=O)[O-])c3C)n[nH]c2=S)c1	-8	-50	nt	0	-1	0.82
Cc1ccc2occ(-c3nn[nH]n3)c(=O)c2c1	14	6	nt	0	-2	0.78
CC(=O)C1=C(O)C(=O)N(c2cccc(C(=O)O)c2)C1c1ccccc1F (configuration not stated)	-5	-16	10	-11	2	1.6
COc1ccc(C(C[N+](=O)[O-])c2c(-c3ccccc3)cc3ccccn23)cc1OC (configuration not stated)	25	19	13	-1	-6	-1.2
c1ccc(-c2n[nH]c3c2CCC3)cc1	-7	12	2	2	-1	1.1
COc1cc(/C=N/NC(=O)c2ccc(=O)[nH]n2)ccc1O	-3	-41	nt	-6	0	1.2
Cc1ccc(-c2nc3sc4c(c3c(=O)n2N)CC(C)(C)OC4)cc1	-2	-25	4	-1	3	-1.1
Cc1cc(C)c(S(=O)(=O)c2ccccc2)c(OC(=O)c2ccc(Cl)cc2Cl)n1	52*	-52	-1	-1	1	1
O=C(COc1ccc(Cl)cc1)NCc1nnc(SCC(=O)NCc2ccc3c(c2)OCO3)o1	0	-24	8	0	5.8*	0.12
Cc1ccc(NS(=O)(=O)c2cc(C(N)=O)ccc2C)cc1	-6	-23	-3	-2	2	-0.35
O=c1cc(-c2c(F)c(F)c(F)c(F)c2F)oc2c(F)c(F)c(F)c(F)c12	106*	-32	1	-3	-6	-1.9
O=C1N/C(=N/c2ccccn2)SC1Cc1ccccc1 (configuration not stated)	-16	-19	2	2	2	-1.2
COc1ccc(-c2ccc(OC)cc2)cc1	nt	-30	6	nt	1	-0.38
O=C(NN1C(=O)c2ccc3c4c(ccc(c24)C1=O)CC3)c1ccc(Br)cc1	-7	-36	nt	nt	-2	-1.2
